Assay [1] concerns tubulin (Bos taurus). Nature of the assay: Percent assembly of bovine brain tubulin induced by compound at 10 uM versus that caused by 10 uM paclitaxel.
The test system of assay [2] is 2008. Nature of the assay: Inhibitory concentration against 2008 (ovarian) cells. The assay is classed as functional. To be noted: Homo sapiens. The essentials: (§1)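 Cells plated at 500-2000/well, allowed to attach and grow 48 h, then exposed continuously for 72 h to vehicle (4% DMSO) or agent. Initial screen at 5-fold dilutions; GI50 then set by a repeat screen of five 2-fold dilutions centred on the estimate, in quadruplicate. A time-zero plate was included. Cell number was read by MTS/phenazine methanesulfonate absorbance (490 minus 630 nm). Values are means ± SD, N=4.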

Assay [3] in a line: Percent competition for binding to preformed microtubules by 4 uM as against 2 uM of 3[H]paclitaxel. The assay is classed as functional. Put shortly: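 Microtubules preformed from 2 µM bovine brain tubulin with 20 µM ddGTP in monosodium glutamate, 30 min at 37 °C. Then 2 µM [3H]paclitaxel plus 4 µM agent (final concentrations) was added for 30 min at 37 °C. Samples were centrifuged at 14000 rpm for 20 min at room temperature, and supernatant radioactivity was counted. Bound = total minus free, normalized to the no-inhibitor control.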

Assay [4] is described as follows: Inhibitory concentration against […] (breast) cells. The assay is classed as functional. To be noted: Homo sapiens. Put shortly: as §1
Assay [5] deals with PC-3. Nature of the assay: Inhibitory concentration against PC3 (prostate) cells. The format is functional. To be noted: Homo sapiens. The essentials:
as §1

Assay [6] has as its system A549. Nature of the assay: Antiproliferative potency determined as inhibitory concentration against A549 cells. The assay is classed as functional, cell-based. Particulars: Homo sapiens. Put shortly:
(§2)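 MTS growth-inhibition assay. Cells seeded at 500-2000/well, attached and grown 48 h, then given agent or vehicle (4% DMSO) for 72 h continuous exposure. A time-zero plate was read. Initial 5-fold dilution screen, then 2-fold dilutions (five concentrations) centred on the estimated GI50, in quadruplicate. Read-out A490 minus A630 with phenazine methanesulfonate as electron acceptor. Mean ± SD, N = 4 over 10 concentrations.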

Assay [7] is described as follows: Antiproliferative potency determined as inhibitory concentration against MG63 cells. The assay is classed as functional, cell-based. Particulars: Homo sapiens, MG-63. The essentials:
as §2

pIC50: −log10 of the molar value.

As for `CCCCCC(C)(C)[C@H](OC(N)=O)[C@@H](C)[C@H](O)CC/C=C\C(C)[C@@H](O)[C@@H](C)/C=C\CC[C@@H]1O[C@@H](OC)[C@H](C)[C@@H](OCOC)[C@@H]1C` (stereo partly drawn), the Activity was 9% in assay [1] and 15% in assay [3]. Also, the results for the GI50 in assay [2], in assay [4] and in assay [5] were 42000 nM, 23000 nM and 38000 nM, respectively.
Molecule `C=C/C=C\C(C)C(OC(N)=O)[C@@H](C)[C@H](O)C(C)C/C(C)=C\C(C)[C@@H](O)[C@@H](C)/C=C\C(C[C@@H]1OC(=O)[C@H](C)[C@@H](OC(C)=O)[C@H]1C)OC(C)=O` (stereo partly drawn) gave a pIC50 in assay [6] of 9.10.
The same measure, in the same setting: the same measure for `C=C/C=C\C(C)C(OC(N)=O)[C@@H](C)[C@H](O)C(C)C/C(C)=C\C(C)[C@@H](O)[C@@H](C)/C=C\C(O)C[C@@H]1OC(=O)[C@H](C)[C@@H](OC(C)=O)[C@H]1C` (stereo partly drawn): 8.42.
For the molecule `C=C/C=C\[C@H](C)[C@H](OC(N)=O)[C@@H](C)[C@H](O)CC/C=C\C(C)[C@@H](O)[C@@H](C)/C=C\CC[C@@H]1OC(=O)[C@H](C)[C@@H](O)[C@@H]1C` (stereo partly drawn), the Activity in assay [1] is 11%; in assay [3] it was 21%. Besides, the results for the GI50 in assay [2], in assay [4] and in assay [5] were 5200 nM, 2100 nM and 7500 nM, respectively.
Turning to `C=C/C=C\C(C)C(OC(N)=O)[C@@H](C)[C@H](O)C(C)C/C(C)=C\C(C)[C@@H](O)[C@@H](C)/C=C\C(C[C@@H]1OC(=O)[C@H](C)[C@@H](O)[C@H]1C)OC(C)=O` (stereo partly drawn), in assay [6], the pIC50 was 9.10.
On to `COCO[C@H]1[C@@H](C)[C@H](CC/C=C\[C@H](C)[C@H](O)[C@@H](C)/C=C\CC[C@@H](O)[C@H](C)COC(N)=O)OC(=O)[C@@H]1C`, for which the figures for the Activity in assay [1] and in assay [3] were less than 5% and 13%, respectively. Moreover, the GI50 in assay [2] is more than 50000 nM; in assay [4], 30000 nM; in assay [5], more than 50000 nM.
`C=C/C=C\[C@H](C)[C@H](OC(N)=O)[C@@H](C)[C@H](O)CC/C=C\C(C)[C@@H](O)[C@@H](C)/C=C\CC[C@@H]1OC(=O)[C@H](C)[C@@H](OCOC)[C@@H]1C` (stereo partly drawn): the Activity was found to be 27% in assay [1] and 57% in assay [3]. Besides, the GI50 in assay [2] amounted to 650 nM; in assay [4], 870 nM; in assay [5], 1800 nM.
`C=C/C=C\C(C)C(OC(N)=O)[C@@H](C)[C@H](O)CC/C(C)=C\C(C)[C@@H](O)[C@@H](C)/C=C\C(O)C[C@@H]1OC(=O)[C@H](C)[C@@H](O)[C@H]1C` (stereo partly drawn) had a pIC50 in assay [7] of 8.00.
Regarding `C=C/C=C\[C@H](C)[C@H](OC(N)=O)[C@@H](C)[C@H](O)[C@@H](C)C/C(C)=C\[C@H](C)[C@@H](O)[C@@H](C)/C=C\[C@@H](O)C[C@@H]1OC(=O)[C@H](C)[C@@H](O)[C@H]1C` [DISERMOLIDE], the figures for the Activity in assay [1] and in assay [3] were 14% and 32%, respectively. Moreover, the 50% growth inhibitory concentration (GI50) in assay [2] turned out to be 1500 nM; in assay [4], 2600 nM; in assay [5], 3000 nM.
In assay [6], `C=C/C=C\C(C)C(OC(N)=O)[C@@H](C)[C@H](O)[C@@H](C)C/C=C/C(C)[C@@H](O)[C@@H](C)/C=C\C(O)C[C@@H]1OC(=O)C(C)[C@@H](O)[C@H]1C` (stereo partly drawn) had a pIC50 of 6.31.
In the case of `C=C/C=C\C(C)C(OC(N)=O)[C@@H](C)[C@H](O)[C@@H](C)C/C(C)=C\C(C)[C@@H](O)[C@@H](C)/C=C\C(O)C[C@@H]1OC(=O)[C@H](C)[C@@H](O)[C@H]1C` (stereo partly drawn), the Activity is more than 100% in assay [1] and 64% in assay [3]. In addition, the results for the concentration for 50% growth inhibition (GI50) in assay [2], in assay [4] and in assay [5] were 72 nM, 16 nM and 67 nM, respectively. The negative-log IC50 (pIC50) was 8.22 in assay [7] and 8.42 in assay [6].
In the case of `CCCCCC[C@H](OC(N)=O)[C@@H](C)[C@H](O)CC/C=C\C(C)[C@@H](O)[C@@H](C)/C=C\CC[C@@H]1O[C@@H](OC)[C@H](C)[C@@H](OCOC)[C@@H]1C` (stereo partly drawn), the Activity in assay [1] came to 6%; in assay [3], 9%. The concentration for 50% growth inhibition (GI50) was 29000 nM in assay [2], 24000 nM in assay [4] and more than 50000 nM in assay [5].
For `C=C/C=C\[C@H](C)[C@H](OC(N)=O)[C@@H](C)[C@H](O)CC/C=C\C(C)[C@@H](O)[C@@H](C)/C=C\CC[C@@H]1O[C@@H](OC)[C@H](C)[C@@H](OCOC)[C@@H]1C` (stereo partly drawn), in that order: 11%, 19%, 4700 nM, 3400 nM and 15000 nM.
With `C=C/C=C\C(C)C(OC(N)=O)[C@@H](C)[C@H](OC(C)=O)C(C)C/C(C)=C\C(C)[C@@H](O)[C@@H](C)/C=C\C(O)C[C@@H]1OC(=O)[C@H](C)[C@@H](OC(C)=O)[C@H]1C` (stereo partly drawn), the negative logarithm of the IC50 (pIC50) in assay [6] was 6.28.
`C=C/C=C\C(C)C(OC(N)=O)[C@@H](C)[C@H](O)C(C)C/C(C)=C\C(C)[C@@H](OC(C)=O)[C@@H](C)/C=C\C(O)C[C@@H]1OC(=O)[C@H](C)[C@@H](OC(C)=O)[C@H]1C` (stereo partly drawn): the pIC50 in assay [6] is 6.79. This pIC50 lies 0.51 log units higher than the previous one.
The same measure, in the same setting: the same measure for `C=C/C=C\C(C)C(OC(N)=O)[C@@H](C)[C@H](O)[C@@H](C)C/C(C)=C\C(C)[C@@H](O)[C@@H](C)/C=C\C(O)C[C@@H]1OC(=O)C(C)=C[C@H]1C` (stereo partly drawn): 8.74; for `C=C/C=C\C(C)C(OC(N)=O)[C@@H](C)[C@H](O)[C@@H](C)C/C=C\C(C)[C@@H](O)[C@@H](C)/C=C\C(O)C[C@@H]1OC(=O)C(C)[C@@H](O)[C@H]1C` (stereo partly drawn): 8.11.
On the same count and under the same terms, the same measure for `C=C/C=C\C(C)C(OC(N)=O)[C@@H](C)[C@H](O)[C@@H](C)C/C(C)=C\C(C)[C@@H](O)[C@@H](C)/C=C\CC[C@@H]1OC(=O)C=C[C@H]1C` (stereo partly drawn): 7.94.
On to `CC(=O)O[C@H]1C(=O)[C@@]2(C)[C@H]([C@H](OC(=O)c3ccccc3)[C@]3(O)C[C@H](OC(=O)[C@H](O)[C@@H](NC(=O)c4ccccc4)c4ccccc4)C(C)=C1C3(C)C)[C@]1(OC(C)=O)CO[C@@H]1C[C@@H]2O` [PACLITAXEL], for which the Activity in assay [1] was 100%; in assay [3], 37%. Besides, the values for the concentration for 50% growth inhibition (GI50) in assay [2], in assay [4] and in assay [5] were 9.2 nM, 2.4 nM and 15 nM, respectively. Besides, in assay [6], the pIC50 is 8.85.

(Values after ChEMBL document CHEMBL1145824, “Simplified discodermolide analogues: synthesis and biological evaluation of 4-epi-7-dehydroxy-14,16-didemethyl-(+)-discodermolides as microtubule-stabilizing agents” (J Med Chem, 2003).)
